ChEMBL document CHEMBL1139166, “Synthesis and in vitro evaluation of tetrahydroisoquinolinyl benzamides as ligands for sigma receptors” (Bioorg Med Chem Lett, 2007)

Columns and labels:
Cavia porcellus = species: Cavia porcellus; assay: Selectivity for sigma 2 receptor over sigma 1 receptor in guinea pig brain membrane; assay type: cell membranes
Outline: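 Selectivity is the ratio of sigma1 Ki to sigma2 Ki. Sigma1 Ki came from [3H](+)-pentazocine competition and sigma2 Ki from [3H]DTG competition with (+)-pentazocine mask, both in male guinea pig brain membranes.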

[1] = biological target: T1, Sigma non-opioid intracellular receptor 1 (Cavia porcellus, UniProt Q60492); assay: Displacement of [3H](+)-pentazocine from sigma 1 receptor in guinea pig brain membrane; assay type: cell membranes
Outline: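 Male guinea pig brain membranes (0.25 mg protein) were incubated with 1.0 nM [3H](+)-pentazocine in 50 mM Tris-HCl (pH 7.4, 25 °C) for 150 min at 37°C. Haloperidol (1.0 µM) defined nonspecific binding. Ten log-spaced test concentrations were used, in water with 0.1% HOAc/1.0% EtOH. Bound radioactivity was collected on PEI-soaked GF/B filters and counted by scintillation.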

[2] = Displacement of [3H]DTG from sigma 2 receptor in guinea pig brain membrane; assay type: cell membranes, Cavia porcellus
Outline: (§1)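 Male guinea pig brain membranes (0.25 mg protein) were incubated with 3.0 nM [3H]DTG plus 200 nM (+)-pentazocine as sigma1 mask. Buffer was 50 mM Tris-HCl, pH 8.0, and incubation was 120 min at 25 °C. DTG (100 µM) defined nonspecific binding. Ten log-spaced test concentrations were used. Filters were PEI-soaked GF/B, read by scintillation counting. Ki given as mean ± SEM, n = 3–5.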

[3] = biological target: T1, Sigma non-opioid intracellular receptor 1; assay: Displacement of [3H](+)-pentazocine from sigma 1 receptor in guinea pig brain membrane at pH 8.0 at 25 degC; assay type: cell membranes
Outline: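 This alternative sigma1 regimen used guinea pig brain membranes with 3.0 nM [3H](+)-pentazocine in pH 8.0 buffer. Incubation was 120 min at 25 °C. Nonspecific binding was defined with 10 µM (+)-pentazocine. Bound ligand was separated by filtration and counted by scintillation.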

[4] = Displacement of [3H]DTG from sigma 2 receptor in guinea pig brain membrane at pH 8.0 at 25 degC; assay type: cell membranes, Cavia porcellus; outline: as §1

T1 sequence (Q60492 whole entry): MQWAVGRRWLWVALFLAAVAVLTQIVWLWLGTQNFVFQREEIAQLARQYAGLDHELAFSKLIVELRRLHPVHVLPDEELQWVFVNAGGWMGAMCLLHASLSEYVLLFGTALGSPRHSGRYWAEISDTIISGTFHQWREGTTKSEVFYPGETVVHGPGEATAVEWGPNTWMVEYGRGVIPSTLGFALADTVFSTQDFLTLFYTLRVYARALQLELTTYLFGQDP

| SMILES | Ratio Ki (Cavia porcellus) | Ki [1] | Ki [2] | IC50 [3] | IC50 [4] |
| --- | --- | --- | --- | --- | --- |
| COc1cc(Br)cc(C(=O)NCCCCN2CCc3cc4c(cc3C2)OCO4)c1OC | 4 | 0.0822 µM | 0.0207 µM | – | – |
| COc1cc(Br)cc(C(=O)NCCCCN2CCc3cc4c(cc3C2)OCCO4)c1OC | 16 | 0.338 µM | 0.0217 µM | – | – |
| COc1cc(Br)cc(C(=O)NCCCCN2CCc3cc4c(cc3C2)OCCCO4)c1OC | 44 | 1.43 µM | 0.0326 µM | – | – |
| COc1cc2c(cc1OC)CN(CCCCNC(=O)c1cc(Br)cc(OC)c1OC)CC2 | – | – | 0.0027 µM | 1.89 µM | 0.003 µM |
| COc1ccc(CCNCCCCNC(=O)c2cc(Br)cc(OC)c2OC)cc1OC | 0.2 | 0.88 µM | 4.62 µM | – | – |
